Columns and labels:
[1] = target: T1, Hepatocyte growth factor receptor (Homo sapiens, UniProt P08581); test: Inhibition of recombinant MET kinase domain (unknown origin)
[2] = target: Vascular endothelial growth factor receptor 2 (Homo sapiens, UniProt P35968); test: Inhibition of recombinant VEGFR2 kinase domain (unknown origin)
Procedure, shortened: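 In vitro kinase assay using purified recombinant VEGFR-2 kinase domain; IC50 determined.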

Homo sapiens = species on record: Homo sapiens; test: Selectivity ratio of IC50 for recombinant VEGFR2 (unknown origin) to IC50 for recombinant MET (unknown origin)
Procedure, shortened: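 In vitro enzyme assays used purified recombinant MET and VEGFR-2 kinase domains, each tested separately. IC50 values are in nM. The ratio divides the VEGFR-2 enzyme IC50 by the MET enzyme IC50.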

[3] = Half life in human liver microsomes; assay type: ADME, Microsome
[4] = target: T1, Hepatocyte growth factor receptor; test: Inhibition of MET in human MKN-45 cells assessed as reduction in HGF-mediated autophosphorylation; assay type: cell-based

T1 sequence (P08581 whole entry, the tested form may be a part): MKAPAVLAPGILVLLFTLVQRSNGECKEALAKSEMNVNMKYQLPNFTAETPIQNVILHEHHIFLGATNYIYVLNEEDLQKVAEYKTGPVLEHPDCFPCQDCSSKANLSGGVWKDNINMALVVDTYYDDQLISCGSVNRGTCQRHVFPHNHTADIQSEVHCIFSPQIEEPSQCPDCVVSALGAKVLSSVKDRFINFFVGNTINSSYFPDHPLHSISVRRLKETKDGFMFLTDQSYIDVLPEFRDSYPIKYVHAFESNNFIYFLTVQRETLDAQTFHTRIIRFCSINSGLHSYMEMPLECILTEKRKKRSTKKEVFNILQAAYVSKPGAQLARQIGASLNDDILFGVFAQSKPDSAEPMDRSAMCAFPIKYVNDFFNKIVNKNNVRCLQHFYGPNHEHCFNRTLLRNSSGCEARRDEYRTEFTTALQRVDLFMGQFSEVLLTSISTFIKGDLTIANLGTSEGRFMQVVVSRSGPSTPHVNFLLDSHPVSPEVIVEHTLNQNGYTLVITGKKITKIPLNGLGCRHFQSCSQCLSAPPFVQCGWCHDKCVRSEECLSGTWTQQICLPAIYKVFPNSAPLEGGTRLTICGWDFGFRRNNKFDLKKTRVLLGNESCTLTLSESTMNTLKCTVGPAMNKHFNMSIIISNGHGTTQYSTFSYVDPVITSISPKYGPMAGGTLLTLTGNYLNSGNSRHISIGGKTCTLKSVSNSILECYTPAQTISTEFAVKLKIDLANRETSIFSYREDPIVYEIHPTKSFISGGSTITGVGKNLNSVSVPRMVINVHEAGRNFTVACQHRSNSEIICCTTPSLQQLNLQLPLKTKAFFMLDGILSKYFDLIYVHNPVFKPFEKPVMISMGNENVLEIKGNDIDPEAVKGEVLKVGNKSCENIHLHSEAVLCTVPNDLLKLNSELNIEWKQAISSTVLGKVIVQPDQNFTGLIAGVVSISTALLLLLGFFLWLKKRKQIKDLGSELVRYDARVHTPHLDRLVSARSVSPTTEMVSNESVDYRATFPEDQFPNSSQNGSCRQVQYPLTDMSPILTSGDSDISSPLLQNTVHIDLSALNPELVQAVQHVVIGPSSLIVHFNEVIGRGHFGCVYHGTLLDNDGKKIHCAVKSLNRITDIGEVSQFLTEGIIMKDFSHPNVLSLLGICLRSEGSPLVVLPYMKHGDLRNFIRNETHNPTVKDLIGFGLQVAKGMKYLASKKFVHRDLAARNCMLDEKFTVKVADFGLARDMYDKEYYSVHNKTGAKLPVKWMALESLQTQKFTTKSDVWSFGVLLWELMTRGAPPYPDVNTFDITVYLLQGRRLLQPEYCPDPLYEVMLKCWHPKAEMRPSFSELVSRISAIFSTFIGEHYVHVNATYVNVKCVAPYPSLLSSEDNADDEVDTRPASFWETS
Vascular endothelial growth factor receptor 2, sequence (P35968 whole entry, the tested form may be a part): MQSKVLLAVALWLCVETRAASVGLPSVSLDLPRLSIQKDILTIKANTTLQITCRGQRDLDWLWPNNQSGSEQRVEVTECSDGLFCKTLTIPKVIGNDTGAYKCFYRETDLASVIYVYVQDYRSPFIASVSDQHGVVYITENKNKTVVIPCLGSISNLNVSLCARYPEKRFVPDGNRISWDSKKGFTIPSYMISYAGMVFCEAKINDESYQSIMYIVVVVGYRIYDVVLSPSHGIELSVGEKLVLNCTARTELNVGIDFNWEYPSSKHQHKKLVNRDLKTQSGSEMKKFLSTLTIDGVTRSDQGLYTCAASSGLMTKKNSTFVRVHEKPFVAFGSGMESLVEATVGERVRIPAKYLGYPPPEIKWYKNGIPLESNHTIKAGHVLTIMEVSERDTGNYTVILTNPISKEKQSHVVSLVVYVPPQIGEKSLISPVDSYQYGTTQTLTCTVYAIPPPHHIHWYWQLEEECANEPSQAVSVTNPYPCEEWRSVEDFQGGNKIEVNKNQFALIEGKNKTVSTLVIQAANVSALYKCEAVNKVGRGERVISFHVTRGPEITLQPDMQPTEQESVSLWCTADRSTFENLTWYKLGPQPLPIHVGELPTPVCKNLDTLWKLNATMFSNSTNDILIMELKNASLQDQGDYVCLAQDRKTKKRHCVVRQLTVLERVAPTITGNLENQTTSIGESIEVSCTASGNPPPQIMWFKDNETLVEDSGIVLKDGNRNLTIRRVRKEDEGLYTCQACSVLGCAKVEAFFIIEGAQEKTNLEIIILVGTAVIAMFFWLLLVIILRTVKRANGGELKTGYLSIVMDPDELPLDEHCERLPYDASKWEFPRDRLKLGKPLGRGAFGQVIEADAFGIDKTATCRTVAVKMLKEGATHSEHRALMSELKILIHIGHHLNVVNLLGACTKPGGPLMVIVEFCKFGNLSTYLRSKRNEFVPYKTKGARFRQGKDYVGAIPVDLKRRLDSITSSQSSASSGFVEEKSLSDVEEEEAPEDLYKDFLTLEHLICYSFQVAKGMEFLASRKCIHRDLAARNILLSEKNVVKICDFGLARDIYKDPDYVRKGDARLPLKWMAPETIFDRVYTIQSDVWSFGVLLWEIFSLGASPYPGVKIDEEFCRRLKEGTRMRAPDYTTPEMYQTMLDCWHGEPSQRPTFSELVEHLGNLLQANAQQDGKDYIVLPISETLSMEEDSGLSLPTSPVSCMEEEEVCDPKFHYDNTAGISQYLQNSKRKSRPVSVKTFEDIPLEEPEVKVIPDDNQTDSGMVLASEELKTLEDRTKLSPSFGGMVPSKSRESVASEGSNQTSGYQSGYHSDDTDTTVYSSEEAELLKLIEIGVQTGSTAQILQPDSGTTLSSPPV

SMILES	IC50 [1] [nM]	IC50 [2] [nM]	Ratio IC50 (Homo sapiens)	half-life [3] [h]	IC50 [4] [nM]
COc1cc2c(Oc3ccc(Nc4nccc5[nH]cc(-c6ccc(F)cc6)c(=O)c45)cc3F)ncnc2cc1OCCCN1CCOCC1	21.7	227	–	–	–
CCn1cc(-c2ccc(F)cc2)c(=O)c2c(Nc3ccc(Oc4ncnc5cc(OC)c(OC)cc45)c(F)c3)nccc21	28.8	> 3000	> 275	–	–
COc1cc2c(Oc3ccc(Nc4nccc5[nH]cc(-c6ccc(F)cc6)c(=O)c45)cc3F)ncnc2cc1OCC1CCN(C)CC1	15.4	33	–	–	–
COc1cc2c(Oc3ccc(Nc4nccc5[nH]cc(-c6ccc(F)cc6)c(=O)c45)cc3F)ncnc2cc1OCCO.Cc1ccc(S(=O)(=O)O)cc1	13.9	21.7	–	3.85	–
COCCOc1cc2ncnc(Oc3ccc(Nc4nccc5[nH]cc(-c6ccc(F)cc6)c(=O)c45)cc3F)c2cc1OCCOC	19.5	79.2	–	–	–
COc1cc2ncnc(Oc3ccc(Nc4nccc5[nH]cc(-c6ccc(F)cc6)c(=O)c45)cc3F)c2cc1OCCCN1CCCCC1	15.5	208	–	–	–

Second part, the compound after the results:

IC50 [1] [nM]	IC50 [2] [nM]	Ratio IC50 (Homo sapiens)	half-life [3] [h]	IC50 [4] [nM]	SMILES
23.2	121	–	–	–	COc1cc2ncnc(Oc3ccc(Nc4nccc5[nH]cc(-c6ccc(F)cc6)c(=O)c45)cc3F)c2cc1OCCCN1CCOCC1
7.1	> 3000	> 422	4.27	82.9	COc1cc2ncnc(Oc3ccc(Nc4nccc5c4c(=O)c(-c4ccc(F)cc4)cn5C)cc3F)c2cc1OC
8.3	128	–	–	130	COc1cc2c(Oc3ccc(Nc4nccc5[nH]cc(-c6ccc(F)cc6)c(=O)c45)cc3F)ncnc2cc1OCCCN1CCCC1
39.3	68	–	–	–	COc1cc2c(Oc3ccc(Nc4nccc5[nH]cc(-c6ccc(F)cc6)c(=O)c45)cc3F)ncnc2cc1OCCCO
3.5	12.3	–	4.68	–	COc1cc2ncnc(Oc3ccc(Nc4nccc5[nH]cc(-c6ccc(F)cc6)c(=O)c45)cc3F)c2cc1OCCO.Cc1ccc(S(=O)(=O)O)cc1
8.1	145	–	–	–	COc1cc2ncnc(Oc3ccc(Nc4nccc5[nH]cc(-c6ccc(F)cc6)c(=O)c45)cc3F)c2cc1OCCCN1CCCC1
